Here are results for eleven compounds from ChEMBL document CHEMBL3286218, “Structure-activity relationship studies of N-methylated and N-hydroxylated spider polyamine toxins as inhibitors of ionotropic glutamate receptors” (J Med Chem, 2014).

Molecules are shown by their SMILES.

What all share (type): cell-based
Experiment [1] addresses Glutamate NMDA receptor; Grin1/Grin2a (Rattus norvegicus) (UniProt P35439+Q00959). As to the kind of experiment: Inhibition of rat recombinant GluN1/2A expressed in Xenopus oocytes assessed as inhibition of glutamate/glycine-evoked channel current at 100 nM at holding potential of -80 mV by two-electrode voltage clamp technique. The procedure, abridged:
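Single-concentration screen at 100 nM on oocytes expressing GluN1/2A (1:10 cRNA ratio), two-electrode clamp at −80 mV, rt, in frog Ringer's. Percent inhibition of current evoked by 100 μM L-glutamate plus 100 μM glycine, with compound bath-applied in Ringer's.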

In experiment [2] the target is Glutamate receptor 1 (Rattus norvegicus) (UniProt P19490). Nature of the experiment: Inhibition of rat recombinant GluA1 expressed in Xenopus oocytes assessed as inhibition of glutamate-induced channel current at 100 nM at holding potential of -80 mV by two-electrode voltage clamp technique. The procedure, abridged:
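Xenopus oocytes injected with GluA1_i cRNA (25 nL of 1 ng/nL), kept 2–4 days at 17 °C in Barth's medium with gentamicin. Two-electrode voltage clamp at room temperature in superfused frog Ringer's (Ba2+-containing, pH 7.6). Current evoked by 300 μM L-glutamate; test compound at 100 nM added by bath, co-applied with agonist. Percent inhibition of the evoked current recorded.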

Experiment [3] concerns the target Glutamate NMDA receptor; Grin1/Grin2a (Rattus norvegicus, UniProt P35439+Q00959). Nature of the experiment: Inhibition of rat recombinant GluN1/2A expressed in Xenopus oocytes assessed as inhibition of glutamate/glycine-evoked channel current at holding potential of -80 mV by two-electrode voltage clamp technique. The procedure, abridged: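 Oocytes were injected with GluN1/N2A cRNA at a 1:10 ratio (25 nL at 0.5 ng/nL), incubated at 17 °C in Barth's medium with gentamicin, and recorded after 2−4 days. Clamp at −80 mV, rt, in frog Ringer's (BaCl₂, pH 7.6). Increasing antagonist was co-applied with 100 μM L-glutamate plus 100 μM glycine. IC50 came from a Hill fit over 3−8 oocytes.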

For the next experiment, the target named is Glutamate receptor 1 (Rattus norvegicus, UniProt P19490). As to the kind of experiment: Inhibition of rat recombinant GluA1 expressed in Xenopus oocytes assessed as inhibition of glutamate-induced channel current at holding potential of -80 mV by two-electrode voltage clamp technique. The procedure, abridged: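 GluA1_i cRNA (25 nL at 1 ng/nL) injected into collagenase-treated oocytes, kept at 17 °C in Barth's medium (pH 7.4) with gentamicin, recorded 2−4 days later. Held at −80 mV, rt, superfused with frog Ringer's (BaCl₂, pH 7.6). Antagonist co-applied with 300 μM L-glutamate at rising concentrations. Curves from 3−8 oocytes fitted to a Hill equation for IC50.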
Chain of Glutamate receptor 1 (P19490 whole entry, the tested form may be a part): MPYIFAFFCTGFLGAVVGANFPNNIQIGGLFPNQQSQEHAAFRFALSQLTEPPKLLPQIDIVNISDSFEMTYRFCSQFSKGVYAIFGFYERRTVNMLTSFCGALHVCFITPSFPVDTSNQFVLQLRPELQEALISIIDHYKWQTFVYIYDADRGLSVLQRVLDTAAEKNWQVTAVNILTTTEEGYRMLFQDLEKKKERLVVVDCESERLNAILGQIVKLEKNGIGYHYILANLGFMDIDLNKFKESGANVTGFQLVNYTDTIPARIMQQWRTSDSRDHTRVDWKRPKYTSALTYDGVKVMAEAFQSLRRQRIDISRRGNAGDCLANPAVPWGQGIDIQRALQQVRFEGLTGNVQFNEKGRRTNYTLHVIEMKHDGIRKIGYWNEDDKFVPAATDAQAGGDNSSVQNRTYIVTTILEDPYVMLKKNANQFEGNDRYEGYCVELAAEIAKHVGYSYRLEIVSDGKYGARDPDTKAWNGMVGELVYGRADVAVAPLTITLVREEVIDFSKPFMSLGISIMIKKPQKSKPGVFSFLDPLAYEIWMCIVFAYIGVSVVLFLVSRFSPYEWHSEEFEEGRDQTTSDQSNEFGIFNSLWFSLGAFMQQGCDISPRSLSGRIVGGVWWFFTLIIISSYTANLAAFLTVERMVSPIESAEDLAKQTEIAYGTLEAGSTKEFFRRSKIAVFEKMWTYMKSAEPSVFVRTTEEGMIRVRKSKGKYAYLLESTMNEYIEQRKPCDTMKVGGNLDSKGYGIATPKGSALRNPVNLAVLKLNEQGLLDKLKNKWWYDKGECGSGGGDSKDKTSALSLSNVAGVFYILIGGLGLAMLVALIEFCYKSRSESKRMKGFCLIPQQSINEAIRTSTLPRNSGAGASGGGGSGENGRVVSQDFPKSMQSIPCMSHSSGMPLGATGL

Another experiment is filed under the species Rattus norvegicus. Nature of the experiment: Selectivity ratio of IC50 for rat recombinant GluN1/2A expressed in Xenopus oocytes to IC50 for rat recombinant GluA1 expressed in Xenopus oocytes.

Chain of Glutamate receptor 1 (Rattus norvegicus) (P19490 whole entry, the tested form may be a part): as above

Regarding `NCCCNCCCCNCCCNCCCNCCCNC(=O)Cc1ccc(O)cc1O`, the inhibition in experiment [1] was more than 90%.
Same read-out and setting: in the case of `NCCCNCCCCNCCCNCCCNCCCNC(=O)Cc1c[nH]c2cccc(O)c12` it was more than 90%.
With `N=C(N)NCCC[C@H](N)C(=O)NCCCNCCCC[C@H](N)C(=O)NCCCCCNC(=O)[C@H](CC(N)=O)NC(=O)Cc1c[nH]c2ccccc12`, the results for the inhibition in experiment [2] and in experiment [1] were 81% and less than 20%, respectively.
Turning to `CN(CCCC[C@H](N)C(=O)NCCCCCNC(=O)[C@H](CC(N)=O)NC(=O)Cc1c[nH]c2cccc(O)c12)CCCNC(=O)[C@@H](N)CCCNC(=N)N`, the inhibition was more than 40% in experiment [2] and less than 20% in experiment [1]. The IC50 in experiment [3] came out at 1630 nM; at Glutamate receptor 1 it was 52 nM.
Take `NCCCNCCCCNCCCNCCCNCCCNC(=O)Cc1c[nH]c2ccccc12`: the inhibition in experiment [1] was more than 90%.
`C[N+](C)(CCCC[C@H](N)C(=O)NCCCCCNC(=O)[C@H](CC(N)=O)NC(=O)Cc1c[nH]c2ccccc12)CCCNC(=O)[C@@H](N)CCCNC(=N)N`: the inhibition in experiment [2] is more than 40%; in experiment [1], less than 20%.
Turning to `C[N+](C)(CCCC[C@H](N)C(=O)NCCCCCNC(=O)[C@H](CC(N)=O)NC(=O)Cc1c[nH]c2cccc(O)c12)CCCNC(=O)[C@@H](N)CCCNC(=N)N`, the values for the inhibition in experiment [2] and in experiment [1] were more than 40% and less than 20%, respectively. Further, the values for the IC50 (in experiment [3]; on Glutamate receptor 1) were 3850 nM and 123 nM, respectively.
As for `N=C(N)NCCC[C@H](N)C(=O)NCCCNCCCC[C@H](N)C(=O)NCCCCCNC(=O)[C@H](CC(N)=O)NC(=O)Cc1c[nH]c2cccc(O)c12`, the figures for the inhibition in experiment [2] and in experiment [1] were 84% and less than 20%, respectively. In addition, the IC50 worked out at 387 nM in experiment [3] and 15 nM at Glutamate receptor 1. For the same compound, the Ratio IC50 in the experiment listed under Rattus norvegicus was 26.
As to `NCCCNCCCCNCCCNCCCN(O)CCCNC(=O)Cc1c[nH]c2cccc(O)c12`, the inhibition in experiment [1] is more than 90%.
`CN(CCCC[C@H](N)C(=O)NCCCCCNC(=O)[C@H](CC(N)=O)NC(=O)Cc1c[nH]c2ccccc12)CCCNC(=O)[C@@H](N)CCCNC(=N)N`: the inhibition was more than 40% in experiment [2] and less than 20% in experiment [1].
Consider `NCCCNCCCCNCCCNCCCN(O)CCCNC(=O)Cc1c[nH]c2ccccc12`, for which the inhibition in experiment [1] is more than 90%. The IC50 in experiment [3] was determined as 12 nM; at Glutamate receptor 1, 11 nM.
